# From paper PMC11101930 (International Journal for Parasitology: Drugs and Drug …, 2024)
# Counter-ions that a name gives are not always drawn. Like-named read-outs stand apart in the source and are kept apart here.
# Tests used:
# [1] = tested on: newly transformed schistosomula (NTS); test: In vitro screening of newly transformed schistosomula; format: cell-based, Schistosoma mansoni; conditions: 72 h, read-out: NTS EC50
# Procedure, shortened: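 Cercariae shed from Biomphalaria glabrata under light for 4 h were mechanically transformed and kept in M199 with 5% FCS, antibiotic mastermix and pen./strep. at 37 °C, 5% CO2. 40–50 larvae per well were exposed to 10, 7.5, 5, 3.75, 2.5, 1 or 0.25 μM test compound, with DMSO (<1%) as control. Viability was scored visually at 24 and 72 h (0–3, 0.5 steps), and the assay was repeated once. Scores were normalized to vehicle, and EC50 came from a four- or two-parameter sigmoid least-squares fit.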
# adult S. mansoni = test: In vitro screening of adult S. mansoni worms, visual viability scoring; format: cell-based; conditions: Schistosoma mansoni, 72 h, read-out: Adult S. mansoni EC50
# Procedure, shortened: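 Adult worms were recovered from mouse mesenteric veins at day 49 post-infection and held in RPMI 1640 with 5% FCS and antibiotics at 37 °C, 5% CO2. Two worm pairs per well were exposed to 40, 30, 20, 10, 7.5, 5, 2.5 or 1 μM test compound, with DMSO (<1%) as control. Viability was scored visually at 24 and 72 h (0–3, 0.5 steps). Duplicates, repeated once. Scores were normalized to vehicle, and EC50 came from a four-parameter sigmoid fit (two-parameter if not applicable).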
# [2] = Metabolic stability assay in murine liver microsomes; format: in vitro ADME; conditions: for Microsomal stability t1/2: murine liver microsomes, 1 μM, 37 °C
# Procedure, shortened: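 Test compound (1 μM) was incubated at 37 °C with mouse liver microsomes (0.5 mg/ml protein) in potassium phosphate buffer, pH 7.4, with 1.0 mM EDTA. Reactions were started with NADPH and quenched with ice-cold acetonitrile every 15 min up to 1 h. Depletion was followed by LC-MS/MS (ESI+, C18) against internal standards. A first-order exponential decay fit gave t1/2, and CLint was derived assuming hepatic blood flow of 90 ml/min/kg.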
# S. mansoni = test: In vivo efficacy study in S. mansoni-infected mice; parameters: species or system Schistosoma mansoni; conditions: single oral gavage, 200 mg/kg (1) or 100 mg/kg (19); for Mean number of worms (SD): 21 days post-dosing
# Procedure, shortened: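 Female NMRI mice (three weeks old, acclimatized one week) were each infected with 100 cercariae subcutaneously in the nuchal fold. At day 49 they received one oral gavage of test compound in Tween 80/ethanol (70:30, 10% of volume) plus tap water (sonicated, 35 °C); there were four mice per group and four untreated controls. Mice were killed 21 days post-dosing, and worms from mesenteric veins and liver were sexed, counted, and classed as dead or alive. Worm burden reduction was based on living worms versus controls, with a Kruskal-Wallis test.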
# P. falciparum D6 strain = test: Antimalarial activity against P. falciparum D6 strain; format: cell-based, Plasmodium falciparum; conditions: among the 11 compounds most active against adult S. mansoni
Structure (SMILES),EC50 ([1]; Schistosoma mansoni) [nM],EC50 (adult S. mansoni) [µM],also measured
"N=C(N/N=C/c1cccc(-c2ccccc2)c1)N/N=C/c1cccc(-c2ccccc2)c1 [Compound 52, (E)-N'-((E)-[1,1'-biphenyl]-3-ylmethylene)-2-([1,1'-biphenyl]-3-ylmethylene)hydrazine-1-carboximidhydrazide Hydrochloride]",3090,7.57,
"Cl.N#Cc1cccc(C=NNC(=N)NN=Cc2cccc(C#N)c2)c1 [Compound 21, 2,2’-Bis[(3-cyanophenyl)methylene]carbonimidic Dihydrazide Hydrochloride]",1660,4.04,Microsomal stability t1/2 [2]: 58 min
"Cl.N#Cc1cc(/C=N/NC(=N)N/N=C/c2ccc(OC(F)(F)F)cc2)ccc1F [Compound 77, N'-((E)-3-cyano-4-fluorobenzylidene)-2-((E)-4-(trifluoromethoxy)benzylidene)hydrazine-1-carboximidhydrazide Hydrochloride]",4020,6.76,"half-life at 1 μM ([2]; mouse, liver microsomes, pH 7.4): 280 min"
"N=C(N/N=C/c1ccc2ccccc2n1)N/N=C/c1ccc2ccccc2n1 [Compound 62, (E)-N'-((E)-quinolin-2-ylmethylene)-2-(quinolin-2-ylmethylene)hydrazine-1-carboximidhydrazide Hydrochloride]",2500,7.49,
"N=C(NN=CCc1ccc(OC(F)(F)F)cc1)NN=CCc1ccc(OC(F)(F)F)cc1 [Compound 17, 2,2’-Bis[(4-trifluoromethoxyphenyl)ethylidene]carbonimidic Dihydrazide Hydrochloride]",2010,4.91,
"N=C(NN=Cc1ccc(OC(F)F)cc1)NN=Cc1ccc(OC(F)F)cc1 [Compound 18, 2,2’-Bis[(4-difluoromethoxyphenyl)methylene]carbonimidic Dihydrazide Hydrochloride]",4630,5.12,
"N#Cc1cc(/C=N/NC(=N)N/N=C/c2ccc(Cl)c(C#N)c2)ccc1Cl [Compound 71, N',2-bis((E)-4-chloro-3-cyanobenzylidene)hydrazine-1-carboximidhydrazide Hydrochloride]",1240,,
"N=C(N/N=C/c1ccc(Oc2ccc(Cl)cc2)cc1)N/N=C/c1ccc(Oc2ccc(Cl)cc2)cc1 [Compound 59, N',2-bis((E)-4-(4-chlorophenoxy)benzylidene)hydrazine-1-carboximidhydrazide Hydrochloride]",2700,5.52,
"N=C(N/N=C/c1cccc([N+](=O)[O-])c1)N/N=C/c1cccc([N+](=O)[O-])c1 [Compound 49, N',2-bis((E)-3-nitrobenzylidene)hydrazine-1-carboximidhydrazide Hydrochloride]",3300,9.47,
"N=C(NN=Cc1ccc(-c2ccccc2)cc1)NN=Cc1ccc(-c2ccccc2)cc1 [Compound 26, 2,2’-Bis[(4-diphenyl)methylene]carbonimidic Dihydrazide Hydrochloride]",,,EC50 ([1]; four- (a) or two-parameter (b) sigmoid fit): 4430 nM
"N=C(NN=Cc1ccc(OC(F)(F)F)cc1)NN=Cc1ccc(OC(F)(F)F)cc1 [Compound 16, 2,2’-Bis[(4-trifluoromethoxyphenyl)methylene]carbonimidic Dihydrazide Hydrochloride]",3310,8.06,
"N=C(N/N=C/c1ccc(Oc2ccc(F)cc2)cc1)N/N=C/c1ccc(Oc2ccc(F)cc2)cc1 [Compound 58, N',2-bis((E)-4-(4-fluorophenoxy)benzylidene)hydrazine-1-carboximidhydrazide Hydrochloride]",4510,8.59,
"N=C(N/N=C/c1cnc2ccccc2c1)N/N=C/c1cnc2ccccc2c1 [Compound 63, (E)-N'-((E)-quinolin-3-ylmethylene)-2-(quinolin-3-ylmethylene)hydrazine-1-carboximidhydrazide Hydrochloride]",650,,
"N=C(NN=Cc1ccc(C(F)(F)F)cc1)NN=Cc1ccc(C(F)(F)F)cc1 [Compound 12, 2,2’-Bis[(4-trifluoromethylphenyl)methylene]carbonimidic Dihydrazide Hydrochloride]",6230,,
"COc1cc(OC)c(CC=NNC(=N)NN=CCc2cc(Cl)c(OC)cc2OC)cc1Cl [Compound 37, 2,2’-Bis[(2,4-dimethoxy-5-chlorophenyl)ethylidene]carbonimidic Dihydrazide Hydrochloride]",2700,,
"N=C(N/N=C/c1ccnc2ccccc12)N/N=C/c1ccnc2ccccc12 [Compound 64, (E)-N'-((E)-quinolin-4-ylmethylene)-2-(quinolin-4-ylmethylene)hydrazine-1-carboximidhydrazide Hydrochloride]",1570,,
"Cl.N=C(NN=CCc1ccc(OC(F)F)cc1)NN=CCc1ccc(OC(F)F)cc1 [Compound 19, 2,2’-Bis[(4-difluoromethoxyphenyl)ethylidene]carbonimidic Dihydrazide Hydrochloride]",2790,2.78,Tolerability in mice (S. mansoni): well tolerated; Mean number of worms (SD) (S. mansoni): 28.3 (10.6)
"N=C(NN=Cc1ccc([N+](=O)[O-])cc1)NN=Cc1ccc([N+](=O)[O-])cc1 [Compound 27, 2,2’-Bis[(4-nitrophenyl)methylene]carbonimidic Dihydrazide Hydrochloride]",5710,,
"N#Cc1cccc(CC=NNC(=N)NN=CCc2cccc(C#N)c2)c1 [Compound 23, 2,2’-Bis[(3-cyanophenyl)ethylidene]carbonimidic Dihydrazide Hydrochloride]",1120,2.69,
"N=C(NN=Cc1ccc(N2CCOCC2)cc1)NN=Cc1ccc(N2CCOCC2)cc1 [Compound 33, 2,2’-Bis[(4-morpholinophenyl)methylene]carbonimidic Dihydrazide Hydrochloride]",2440,6.45,
"Cl.N#Cc1cc(C=NNC(=N)NN=Cc2ccc(F)c(C#N)c2)ccc1F [Compound 1, 2,2’-Bis[(3-cyano-4-fluorophenyl)methylene]carbonimidic Dihydrazide Hydrochloride]",1250,5.46,Microsomal stability t1/2 [2]: 186 min; Tolerability in mice (S. mansoni): well tolerated; Mean number of worms (SD) (S. mansoni): 24.3 (4.3); Antimalarial activity in vitro and in vivo (ranking) (P. falciparum D6 strain): most potent antimalarial activity in vitro and in vivo
"C#CCOc1ccc(/C=N/NC(=N)N/N=C/c2ccc(C(=O)c3ccccc3)cc2)cc1 [Compound 86, N'-((E)-4-benzoylbenzylidene)-2-((E)-4-(prop-2-yn-1-yloxy)benzylidene)hydrazine-1-carboximidhydrazide Hydrochloride]",4440,,
"N=C(N/N=C/c1ccc(Oc2ccccc2)cc1)N/N=C/c1ccc(Oc2ccccc2)cc1 [Compound 57, N',2-bis((E)-4-phenoxybenzylidene)hydrazine-1-carboximidhydrazide Hydrochloride]",3840,7.07,
"N=C(N/N=C/c1ccc(-c2ccc(F)cc2)cc1)N/N=C/c1ccc(-c2ccc(F)cc2)cc1 [Compound 53, (E)-2-((4'-fluoro-[1,1'-biphenyl]-4-yl)methylene)-N'-((E)-(4'-fluoro-[1,1'-biphenyl]-4-yl)methylene)hydrazine-1-carboximidhydrazide Hydrochloride]",3370,,
